Reference: ChEMBL document CHEMBL1143047, “Aminoglycoside antibiotic derivatives: preparation and evaluation of toxicity on cochlea and vestibular tissues and antimicrobial activity” (Bioorg Med Chem, 2007)
Activity calls are given as the source filed them.

What was measured:
[1] = tested on: Staphylococcus aureus; test: Antimicrobial activity against Staphylococcus aureus ATCC 6538 at 15 mg/ml after 24 hrs by micro dilution method; format: functional, organism-based
Procedure, shortened: (§1)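 Broth microdilution with about 5 × 10^4 CFU/mL per well. Compounds were dissolved in sterile water or in 10% DMSO/water and tested at 15 mg/mL in duplicate. Incubation was 24 h at 35 °C. Growth was scored qualitatively by medium turbidity (growth or no growth) against an inoculated-medium positive control and a medium-only negative control.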

[2] = tested on: Staphylococcus epidermidis; test: Antimicrobial activity against Staphylococcus epidermidis ATCC 12228 at 15 mg/ml after 24 hrs by micro dilution method; format: functional, organism-based; procedure, shortened: as §1
[3] = species on record: Cavia porcellus; test: Ototoxicity assessed as vestibular damage in Albino guinea pig with transtympanic application in right ear relative to left ear control; format: toxicity, organism-based; parameters: concentration or dose not given beside the values; conditions: in vivo, other
Procedure, shortened: (§2)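 Albino guinea pigs (400–600 g) screened by Preyer reflex and otoscopy, with DPOAE/BEAP thresholds up to 5 dB in both ears under ketamine 65 mg/kg. Right ear got a transtympanic sample (0.08–0.10 mL, 0.22 mmol/mL, in water or DMSO); left ear got saline or DMSO; 06 animals. Cochlear hair cells and vestibule (semicircular channels, utriculus, sacculus) scored by SEM after glutaraldehyde/osmium fixation.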

[4] = tested on: Pseudomonas aeruginosa; test: Antimicrobial activity against Pseudomonas aeruginosa ATCC 27853 at 15 mg/ml after 24 hrs by micro dilution method; format: functional, organism-based; procedure, shortened: as §1
[5] = species on record: Cavia porcellus; test: Ototoxicity assessed as cochlear outer cells damage in Albino guinea pig with transtympanic application in right ear relative to left ear control; format: toxicity, organism-based; parameters: concentration or dose not given beside the values; conditions: other; procedure, shortened: as §2
[6] = tested on: Escherichia coli; test: Antimicrobial activity against Escherichia coli ATCC 25922 at 15 mg/ml after 24 hrs by micro dilution method; format: functional, organism-based; procedure, shortened: as §1
[7] = tested on: Micrococcus luteus; test: Antimicrobial activity against Micrococcus luteus ATCC 9341 at 15 mg/ml after 24 hrs by micro dilution method; format: functional, organism-based; procedure, shortened: as §1
[8] = species on record: Cavia porcellus; test: Ototoxicity assessed as cochlear inner cells damage in Albino guinea pig with transtympanic application in right ear relative to left ear control; format: toxicity, organism-based; parameters: concentration or dose not given beside the values; conditions: other; procedure, shortened: as §2

SMILES | Activity [1] | Activity [2] | Activity [3] [%] | Activity [4] | Activity [5] [%] | Activity [6] | Activity [7] | Activity [8] [%]
NC[C@H]1O[C@H](O[C@H]2[C@H](O)[C@@H](O)[C@H](N)C[C@@H]2N)[C@H](N)[C@@H](O)[C@@H]1O [NEAMINE] | Active | Active | 100 | Active | 100 | Active | Active | 0
N[C@@H]1C[C@H](N)[C@@H](O)[C@H](O)[C@H]1O | inactive | inactive | 0 | inactive | 0 | inactive | Active | 0
COC1OC[C@@H](O)[C@@H](O[C@H]2O[C@@H](CN)[C@@H](O)[C@H](O)[C@H]2N)[C@H]1O (some centres undefined) [METHYL-NEOBIOSAMINIDE B] | Active | Active | 100 | Active | 0 | Active | Active | 0
O=C(NC[C@H]1O[C@H](O[C@@H]2[C@@H](O)[C@H](O)[C@@H](NC(=O)OCc3ccccc3)C[C@H]2NC(=O)OCc2ccccc2)[C@H](NC(=O)OCc2ccccc2)[C@@H](O)[C@@H]1O)OCc1ccccc1 |  |  | 0 |  | 100 |  |  | 0
COC(=O)NC[C@H]1O[C@H](O[C@@H]2[C@@H](O)[C@H](O)[C@@H](NC(=O)OC)C[C@H]2NC(=O)OC)[C@H](NC(=O)OC)[C@@H](O)[C@@H]1O |  |  | 0 |  | 0 |  |  | 0
NC[C@@H]1O[C@H](O[C@H]2[C@@H](O)[C@H](O[C@@H]3[C@@H](O)[C@H](N)C[C@H](N)[C@H]3O[C@H]3O[C@H](CN)[C@@H](O)[C@H](O)[C@H]3N)O[C@@H]2CO)[C@H](N)[C@@H](O)[C@@H]1O [FRAMYCETIN] | Active | Active | 50 | Active | 100 | Active | Active | 0
COc1ccc(/C=N\[C@H]2[C@@H](O[C@@H]3[C@@H](O)[C@H](O)[C@@H](/N=C/c4ccc(OC)cc4)C[C@H]3/N=C/c3ccc(OC)cc3)O[C@H](C/N=C/c3ccc(OC)cc3)[C@@H](O)[C@@H]2O)cc1 |  |  | 0 |  | 0 |  |  | 100
CC(=O)NC[C@H]1O[C@H](O[C@@H]2[C@@H](O)[C@H](O)[C@@H](NC(C)=O)C[C@H]2NC(C)=O)[C@H](NC(C)=O)[C@@H](O)[C@@H]1O | Active | Active | 0 | inactive | 0 | Active | Active | 0
